# Reference: ChEMBL document CHEMBL2331484, “Synthesis and biological evaluation of scopoletin derivatives” (Bioorg Med Chem, 2013)
# The source made the active and inactive calls. No cut-off for these calls is given here.
# How the values were obtained:
# HUVEC [1] = assay: Antiproliferative activity against HUVEC assessed as growth inhibition rate at 100 uM after 24 hrs by MTT assay; type: functional; details: Homo sapiens, read-out: GI
# Summary of the method: (§1)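 HUVECs (passages 3–5, primary cord isolates) seeded at 1 × 10⁴ cells/well. Medium replaced with M199 containing 1% FBS plus compound. Viability read by MTT after 24 h. Percent inhibition was calculated from A570 minus A630 of treated versus control wells, and IC50 determined. Triplicate experiments, means ± SEM.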
# HUVEC [2] = assay: Antiproliferative activity against HUVEC assessed as growth inhibition rate at 10 uM after 24 hrs by MTT assay; type: functional; details: Homo sapiens, read-out: GI; summary of the method: as §1
# HUVEC [3] = assay: Antiproliferative activity against HUVEC assessed as growth inhibition rate after 24 hrs by MTT assay; type: functional, cell-based; details: Homo sapiens; summary of the method: as §1
# HUVEC [4] = assay: Effect on total p38 MAPK level in VEGF-stimulated HUVEC pretreated at 10 to 50 umol/L for 30 mins before VEGF addition by Western blot analysis; type: functional, cell-based; details: Homo sapiens
# HUVEC [5] = assay: Effect on total src level in VEGF-stimulated HUVEC pretreated at 10 to 50 umol/L for 30 mins before VEGF addition by Western blot analysis; type: functional, cell-based; details: Homo sapiens
# HUVEC [6] = assay: Effect on total ERK1/2 level in VEGF-stimulated HUVEC pretreated at 10 to 50 umol/L for 30 mins before VEGF addition by Western blot analysis; type: functional, cell-based; details: Homo sapiens
# HUVEC [7] = assay: Effect on total akt level in VEGF-stimulated HUVEC pretreated at 10 to 50 umol/L for 30 mins before VEGF addition by Western blot analysis; type: functional, cell-based; details: Homo sapiens
# [8] = molecular target: MAP kinase p38 (Homo sapiens) (UniProt O15264+Q15759+Q16539+P53778); assay: Inhibition of VEGF receptor signaling in VEGF-stimulated HUVEC assessed a effect on p38 MAPK phosphorylation pretreated at 10 to 50 umol/L for 30 mins before VEGF addition by Western blot analysis; type: protein assay
# [9] = Inhibition of VEGF receptor signaling in VEGF-stimulated HUVEC assessed a effect on src phosphorylation pretreated at 10 to 50 umol/L for 30 mins before VEGF addition by Western blot analysis; type: cell-based; details: Homo sapiens
# [10] = Inhibition of VEGF receptor signaling in HUVEC assessed a inhibition of VEGF-induced Akt phosphorylation pretreated at 10 to 50 umol/L for 30 mins before VEGF addition by Western blot analysis; type: cell-based; details: Homo sapiens
# PANC-1 [11] = assay: Inhibition of MMP-2 protein expression in human PANC1 cells at 10 to 50 umol/L after 24 hrs by SDS-PAGE analysis; type: functional, cell-based
# Summary of the method: (§2)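 Gelatin zymography of culture medium from equal numbers of PANC-1 cells exposed to compound for 24 h. Samples run non-reduced and unboiled on 10% polyacrylamide with 1 mg/mL gelatin. Gel washed in 2.5% Triton X-100 buffer, digested 14 h at 37 °C in Tris–HCl/CaCl2/ZnCl2 buffer pH 7.6, then Coomassie-stained. Clear bands imaged.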
# [12] = Inhibition of VEGF receptor signaling in HUVEC assessed a inhibition of VEGF-induced ERK1/2 phosphorylation pretreated at 10 to 50 umol/L for 30 mins before VEGF addition by Western blot analysis; type: cell-based; details: Homo sapiens
# PANC-1 [13] = assay: Inhibition of MMP-9 protein expression in human PANC1 cells at 10 to 50 umol/L after 24 hrs by SDS-PAGE analysis; type: functional, cell-based; summary of the method: as §2
# Gallus gallus [14] = species on record: Gallus gallus; assay: Antiangiogenic activity in chicken embryo chorioallantoic membrane model assessed as inhibition of new blood vessel formation at 10 nmol/egg after 48 hrs by microscopy; type: functional, tissue-based
# Summary of the method: (§3)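 Fertilized chicken eggs incubated seven days at 37.5 °C, ~55% humidity, and the air sac membrane was detached. Sterile 5 × 5 mm filter paper soaked with DMSO or compound (5 and 10 nmol/egg) was air-dried and placed on the CAM. Eggs were sealed and reincubated. Fat emulsion (20%) was injected into the CAM and vessels photographed. Three independent experiments.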
# Gallus gallus [15] = species on record: Gallus gallus; assay: Antiangiogenic activity in chicken embryo chorioallantoic membrane model assessed as inhibition of new blood vessel formation at 5 nmol/egg after 48 hrs by microscopy; type: functional, tissue-based; summary of the method: as §3
# HUVEC [16] = assay: Antiangiogenic activity against HUVEC assessed as inhibition of VEGF-induced branching and network formation at 25 umol/L after 5 hrs by microscopy; type: functional, cell-based; details: Homo sapiens
# Summary of the method: (§4)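 Matrigel-coated wells gelled 37 °C 30 min. DMSO or compound (final 25 µmol/L) added for 30 min before plating. After 5 h, enclosed complete tubes counted in five random fields by microscopy. Triplicate experiments, means ± SEM.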
# HUVEC [17] = assay: Antiangiogenic activity against HUVEC assessed as inhibition of VEGF-induced tube formation at 25 umol/L after 5 hrs by microscopy; type: functional, cell-based; details: Homo sapiens; summary of the method: as §4
# HUVEC [18] = assay: Antiangiogenic activity against HUVEC assessed as inhibition of VEGF-induced cell migration at 25 umol/L after 20 hrs by Boyden chamber assay; type: functional, cell-based; details: Homo sapiens
# Summary of the method: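 Boyden chamber, 8.0 µm membrane. HUVECs at 80% confluence serum-starved 12 h in basal medium and suspended at 1 × 10⁶ cells/mL. Pre-treated 30 min at room temperature with DMSO or compound (final 25 µmol/L). After 20 h cells fixed, stained, and counted in five random fields. Triplicate experiments.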
# HuT78 = assay: Cytotoxicity against human HUT78 cells after 24 hrs by MTT assay; type: functional, cell-based; details: HuT78, 24 h
# K562 = assay: Cytotoxicity against human K562 cells after 24 hrs by MTT assay; type: functional, cell-based; details: K562, 24 h
# HL-60 = assay: Cytotoxicity against human HL60 cells after 24 hrs by MTT assay; type: functional, cell-based; details: HL-60, 24 h
# [19] = Cytotoxicity against human SHG44 cells after 24 hrs by MTT assay; type: functional, cell-based; details: SHG-44, 24 h
# A-431 = assay: Cytotoxicity against human A431 cells after 24 hrs by MTT assay; type: functional, cell-based; details: A-431, 24 h
# A549 = assay: Cytotoxicity against human A549 cells after 24 hrs by MTT assay; type: functional, cell-based; details: A549, 24 h
# MKN-45 = assay: Cytotoxicity against human MKN45 cells after 24 hrs by MTT assay; type: functional, cell-based; details: MKN-45, 24 h
# HCT-116 = assay: Cytotoxicity against human HCT116 cells after 24 hrs by MTT assay; type: functional, cell-based; details: HCT-116, 24 h
# HepG2 = assay: Cytotoxicity against human HepG2 cells after 24 hrs by MTT assay; type: functional, cell-based; details: HepG2, 24 h
# MDA-MB-231 = assay: Cytotoxicity against human MDA-MB-231 cells after 24 hrs by MTT assay; type: functional, cell-based; details: MDA-MB-231, 24 h
# MDA-MB-435 = assay: Cytotoxicity against human MDA-MB-435 cells after 24 hrs by MTT assay; type: functional, cell-based; details: MDA-MB-435, 24 h
# BXPC-3 = assay: Cytotoxicity against human BxPC3 cells after 24 hrs by MTT assay; type: functional, cell-based; details: BXPC-3, 24 h
# PANC-1 [20] = assay: Cytotoxicity against human PANC1 cells after 24 hrs by MTT assay; type: functional, cell-based; details: PANC-1, 24 h
# PBMC = assay: Cytotoxicity against human PBMC after 24 hrs by MTT assay; type: cell-based
# HUVEC [21] = assay: Antiangiogenic activity against HUVEC assessed as inhibition of VEGF-induced migration at 25 umol/L after 20 hrs by microscopy; details: Homo sapiens
structure (smiles),measurement,setting,value
COc1cc2ccc(=O)oc2cc1OCC(O)CNC(C)C (configuration not stated),inhibition of growth at 100 µM,HUVEC [1],6.3%
same,inhibition of growth at 10 µM,HUVEC [2],0.1%
COc1cc2ccc(=O)oc2cc1OCCBr,inhibition of growth at 100 µM,HUVEC [1],5.6%
same,inhibition of growth at 10 µM,HUVEC [2],4.9%
COc1cc2ccc(=O)oc2cc1OCCCCBr,inhibition of growth at 100 µM,HUVEC [1],16.9%
same,inhibition of growth at 10 µM,HUVEC [2],11.2%
COc1ccc(C(=O)COc2cc3oc(=O)ccc3cc2OC)cc1,IC50,HUVEC [3],37.5 µM
same,inhibition of growth at 100 µM,HUVEC [1],85.6%
same,inhibition of growth at 10 µM,HUVEC [2],7.6%
COc1cc2ccc(=O)oc2cc1OCC(=O)c1ccccc1,IC50,HUVEC [3],62.4 µM
same,inhibition of growth at 100 µM,HUVEC [1],83.6%
same,inhibition of growth at 10 µM,HUVEC [2],3.4%
COc1cc2ccc(=O)oc2cc1OCCN1CCN(C)CC1,inhibition of growth at 100 µM,HUVEC [1],12%
same,inhibition of growth at 10 µM,HUVEC [2],0%
COc1cc2ccc(=O)oc2cc1OCC(O)CN1CCN(C)CC1 (configuration not stated),inhibition of growth at 100 µM,HUVEC [1],3.4%
same,inhibition of growth at 10 µM,HUVEC [2],0.1%
COc1cc2ccc(=O)oc2cc1OCCN1CCCCC1,inhibition of growth at 100 µM,HUVEC [1],6.1%
same,inhibition of growth at 10 µM,HUVEC [2],0.1%
COc1cc2ccc(=O)oc2cc1OCCCCl,inhibition of growth at 100 µM,HUVEC [1],9.4%
same,inhibition of growth at 10 µM,HUVEC [2],0.1%
COc1cc2ccc(=O)oc2cc1OCC(=O)c1ccc(F)cc1,inhibition of growth at 100 µM,HUVEC [1],16.6%
same,inhibition of growth at 10 µM,HUVEC [2],3.6%
CCN(CC)CC(O)COc1cc2oc(=O)ccc2cc1OC (configuration not stated),inhibition of growth at 100 µM,HUVEC [1],0.3%
same,inhibition of growth at 10 µM,HUVEC [2],0.5%
COc1cc2ccc(=O)oc2cc1OCC(=O)c1ccc(Br)cc1,Activity,HUVEC [4],inactive
same,Activity,HUVEC [5],inactive
same,Activity,HUVEC [6],inactive
same,Activity,HUVEC [7],inactive
same,inhibition,[8],inactive
same,inhibition,[9],inactive
same,inhibition,[10],Active
same,inhibition,PANC-1 [11],Active
same,inhibition,[12],Active
same,inhibition,PANC-1 [13],Active
same,inhibition,Gallus gallus [14],Active
same,inhibition,Gallus gallus [15],Active
same,inhibition,HUVEC [16],Active
same,inhibition,HUVEC [17],Active
same,inhibition,HUVEC [18],Active
same,IC50,HuT78,93.7 µM
same,IC50,K562,70 µM
same,IC50,HL-60,90.4 µM
same,IC50,[19],> 100 µM
same,IC50,A-431,> 100 µM
same,IC50,A549,> 100 µM
same,IC50,MKN-45,> 100 µM
same,IC50,HCT-116,> 100 µM
same,IC50,HepG2,90.4 µM
same,IC50,MDA-MB-231,47 µM
same,IC50,MDA-MB-435,> 100 µM
same,IC50,BXPC-3,> 100 µM
same,IC50,PANC-1 [20],63.7 µM
same,IC50,PBMC,> 100 µM
same,IC50,HUVEC [3],16.8 µM
same,inhibition of growth at 100 µM,HUVEC [1],97.5%
same,inhibition of growth at 10 µM,HUVEC [2],13.2%
same,inhibition,HUVEC [21],Active
